Assay results reported in ChEMBL document CHEMBL1833887, “Synthesis and evaluation of 7-substituted 4-aminoquinoline analogues for antimalarial activity” (J Med Chem, 2011).
In brackets after ≈: the same amount, converted by molar mass.

Key:
[1] = tested on: Plasmodium falciparum; assay: Antimalarial activity against chloroquine-resistant Plasmodium falciparum K1 infected in human erythrocytes assessed as reduction in parasitemia after 72 hrs by spectrophotometry; assay type: functional, organism-based; settings: K1, 72 h
[2] = tested on: Plasmodium falciparum; assay: Antimalarial activity against chloroquine-sensitive Plasmodium falciparum 3D7 infected in human erythrocytes assessed as reduction in parasitemia after 72 hrs by spectrophotometry; assay type: functional, organism-based; settings: 3D7, 72 h
[3] = Solubility of the compound at pH 7.4 after 18 hrs by UV spectroscopic analysis; assay type: physicochemical; settings: buffer
In short: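 Kinetic solubility. A 10 mM stock is diluted 1:100 into PBS pH 7.4 and incubated 18 h at room temperature, then filtered; the filtrate is mixed 1:1 with 1-propanol. UV spectrum (250–500 nm) compared by AUC with a 1-propanol/PBS reference. Single experiment in triplicate.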

[4] = Ratio of EC50 for human HepG2 cells to EC50 for Plasmodium falciparum K1 infected in human erythrocytes
[5] = tested on: Plasmodium falciparum; assay: Ratio of EC50 for chloroquine-resistant Plasmodium falciparum K1 infected in human erythrocytes to EC50 for chloroquine-sensitive Plasmodium falciparum 3D7 infected in human erythrocytes; assay type: functional
[6] = tested on: HepG2; assay: Cytotoxicity against human HepG2 cells assessed as intracellular ATP level after 72 hrs by Celltiter-Glo luminescent assay; assay type: cell-based; settings: HepG2, 72 h
[7] = Dissociation constant, pKa of the compound; assay type: physicochemical
[8] = Permeability of the compound at pH 7.4 after 30 mins by PAMPA; assay type: ADME; settings: read-out: permeability
In short: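 PAMPA at pH 7.4. A 10 mM DMSO stock is diluted into system solution buffer; its UV spectrum serves as reference. Membrane painted with GIT lipid, acceptor chamber holds acceptor solution buffer. Sandwich stirred for 30 min, aqueous boundary layer set to 40. Donor and acceptor UV spectra read at 250–500 nm. Permeability coefficient from the AUCs of reference, donor and acceptor. Single experiment in triplicate.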

[9] = Ratio of EC50 for human HepG2 cells to EC50 for Plasmodium falciparum 3D7 infected in human erythrocytes

Row | Structure (SMILES) | EC50 [1] | EC50 [2] | solubility at 18 h [3] | Ratio EC50 [4] | Ratio EC50 [5] | EC50 [6] | pKa [7] | Papp at 0.5 h [8] | Ratio EC50 [9]
1 | Fc1ccc(-c2ccc3c(NCCCNCc4ccc5c(c4)OCO5)ccnc3c2)cc1 | 35 nM | 18 nM | 32 µM (≈ 13.7 µg/mL) | 252 | 2 | 8770 nM | 9.47 | 237 ×10⁻⁶ cm/s | 495.4
2 | c1ccc(Oc2ccc3c(NCCCNCc4ccc5c(c4)OCO5)ccnc3c2)cc1 | 78 nM | 18 nM | 14.5 µM (≈ 6.2 µg/mL) | 34 | 4.3 | 2700 nM | 9.28 | 317 ×10⁻⁶ cm/s | 149
3 | COc1ccc(Oc2ccc3c(NCCCNCc4cc(F)ccc4OC)ccnc3c2)cc1 | 660 nM | 54 nM | 14.5 µM (≈ 6.69 µg/mL) | 11 | 12.2 | 7000 nM | 9.28 | 317 ×10⁻⁶ cm/s | 129
4 | COc1cccc(CNCCCNc2ccnc3cc(-c4ccc(C(F)(F)F)cc4)ccc23)c1O | 24 nM | 13 nM | 32 µM (≈ 15.4 µg/mL) | 91 | 1.8 | 2210 nM | 9.47 | 237 ×10⁻⁶ cm/s | 166.2
5 | CCC(CC)c1ccc2c(NCCCNCc3cccc(OC)c3O)ccnc2c1 | 273 nM | 4 nM | 4.2 µM (≈ 1.71 µg/mL) | 1.5 | 68.3 | 410 nM | 9.47 | 23 ×10⁻⁶ cm/s | 103.3
6 | COc1ccc(F)cc1CNCCCNc1ccnc2cc(CC(C)C)ccc12 | 2120 nM | 89 nM | 4.2 µM (≈ 1.66 µg/mL) | 1.4 | 23.9 | 2900 nM | 9.47 | 23 ×10⁻⁶ cm/s | 32.7
7 | FC(F)(F)c1ccc(-c2ccc3c(NCCCNCc4ccc5c(c4)OCO5)ccnc3c2)cc1 | 98 nM | 25 nM | 32 µM (≈ 15.3 µg/mL) | 19.2 | 3.9 | 1890 nM | 9.47 | 237 ×10⁻⁶ cm/s | 74.5
8 | COc1cccc(CNCCCNc2ccnc3cc(-c4cccc5ccccc45)ccc23)c1O | 1120 nM | 33 nM | 32 µM (≈ 14.8 µg/mL) | 2.3 | 33.9 | 2520 nM | 9.47 | 237 ×10⁻⁶ cm/s | 76.3
9 | COc1ccc(F)cc1CNCCCNc1ccnc2cc(Oc3ccccc3)ccc12 | 138 nM | 162 nM | 14.5 µM (≈ 6.26 µg/mL) | 11 | 0.9 | 1500 nM | 9.28 | 317 ×10⁻⁶ cm/s | 9
10 | COc1ccc(F)cc1CNCCCNc1ccnc2cc(Cc3ccc(F)cc3Cl)ccc12 | 1110 nM | 208 nM | 4.2 µM (≈ 2.02 µg/mL) | 2.2 | 5.4 | 2460 nM | 9.47 | 23 ×10⁻⁶ cm/s | 11.8
11 | COc1cccc(CNCCCNc2ccnc3cc(CCc4ccccc4)ccc23)c1O | 5520 nM | 17 nM | 4.2 µM (≈ 1.85 µg/mL) | 1.2 | 324.5 | 6800 nM | 9.47 | 23 ×10⁻⁶ cm/s | 400
12 | COc1cccc(CNCCCNc2ccnc3cc(CCC(C)C)ccc23)c1O | 8000 nM | 22 nM | 4.2 µM (≈ 1.71 µg/mL) | 0.7 | 365.3 | 5390 nM | 9.47 | 23 ×10⁻⁶ cm/s | 245.9
13 | COc1ccc(F)cc1CNCCCNc1ccnc2cc(Cc3cc(C)cc(C)c3)ccc12 | 794 nM | 34 nM | 4.2 µM (≈ 1.92 µg/mL) | 1.2 | 23.1 | 940 nM | 9.47 | 23 ×10⁻⁶ cm/s | 27.4
14 | COc1ccc(F)cc1CNCCCNc1ccnc2cc(Oc3ccccc3OC)ccc12 | 960 nM | 22 nM | 14.5 µM (≈ 6.69 µg/mL) | 7 | 44 | 6400 nM | 9.28 | 317 ×10⁻⁶ cm/s | 293
15 | COc1ccc(F)cc1CNCCCNc1ccnc2cc(C3CCCCC3)ccc12 | 1600 nM | 90 nM | 4.2 µM (≈ 1.77 µg/mL) | 1.4 | 17.7 | 2290 nM | 9.47 | 23 ×10⁻⁶ cm/s | 25.4
16 | Fc1ccc(Oc2ccc3c(NCCCNCc4ccco4)ccnc3c2)cc1 | 96 nM | 26 nM | 14.5 µM (≈ 5.68 µg/mL) | 167 | 3.6 | 16000 nM | 9.28 | 317 ×10⁻⁶ cm/s | 611
17 | COc1ccc(-c2ccc3c(NCCCNCc4ccco4)ccnc3c2)cc1 | 23 nM | 11 nM | 32 µM (≈ 12.4 µg/mL) | 261.9 | 2.2 | 6000 nM | 9.47 | 237 ×10⁻⁶ cm/s | 565.7
18 | FC(F)(F)c1cc(-c2ccc3c(NCCCNCc4ccc5c(c4)OCO5)ccnc3c2)cc(C(F)(F)F)c1 | 604 nM | 284 nM | 32 µM (≈ 17.5 µg/mL) | 1.9 | 2.1 | 1160 nM | 9.47 | 237 ×10⁻⁶ cm/s | 4.1
19 | N#Cc1ccc(Cc2ccc3c(NCCCNCc4ccc5c(c4)OCO5)ccnc3c2)cc1 | 3070 nM | 23 nM | 4.2 µM (≈ 1.89 µg/mL) | 2 | 136.4 | 6080 nM | 9.47 | 23 ×10⁻⁶ cm/s | 270.2
20 | COc1ccc(F)cc1CNCCCNc1ccnc2cc(-c3ccccc3)ccc12 | 45 nM | 11 nM | 32 µM (≈ 13.3 µg/mL) | 66.3 | 4.2 | 2960 nM | 9.47 | 237 ×10⁻⁶ cm/s | 276.4
21 | c1coc(CNCCCNc2ccnc3cc(C4CCCCC4)ccc23)c1 | 3900 nM | 118 nM | 4.2 µM (≈ 1.53 µg/mL) | 1.2 | 33.1 | 4760 nM | 9.47 | 23 ×10⁻⁶ cm/s | 40.4
